Assay type in all cases: functional
The subject of test [1] is Staphylococcus epidermidis. Description: Antibacterial activity against Staphylococcus epidermidis.
In test [2] the test system is Staphylococcus aureus. Kind of test: Antibacterial activity against methicillin-resistant Staphylococcus aureus USA300.
Test [3] relates to Staphylococcus aureus. Kind of test: Antibacterial activity against methicillin-sensitive Staphylococcus aureus.
Test [4] deals with Staphylococcus aureus. Kind of test: Antibacterial activity against Staphylococcus aureus ATCC 29213 infected in C57BL6 mouse cornea assessed as decrease in conjunctival chemosis at 0.3% administered tropically 2 times on day 1, 4 times on day 2 and 2 times on day 3 starting from 6 hrs post infection measured 48 hrs post last dose by slit-lamp photography. An outline of the steps: (§1)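 Mouse corneal epithelium scratched with a scalpel, then infected with 15 µl of 6×10⁶ CFU/ml S. aureus ATCC 29213. From 6 h p.i., 15 µl of PBS vehicle, 0.3% w/v peptide in PBS or 0.3% moxifloxacin was applied, 8 doses total. Outcomes were slit-lamp examination, AS-OCT corneal thickness and CFU counts of harvested corneas (mean log₁₀ CFU/tissue ± SEM).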

The subject of test [5] is Staphylococcus aureus. Kind of test: Antibacterial activity against Staphylococcus aureus ATCC 29213 infected in C57BL6 mouse cornea assessed as mean corneal thickness at 0.3% administered tropically 2 times on day 1, 4 times on day 2 and 2 times on day 3 starting from 6 hrs post infection measured 24 hrs post last dose by AS-OCT method (reference value: 151.7 +/- 12.7 micrometer). An outline of the steps:
as §1

In test [6] the test system is Staphylococcus aureus. Kind of test: Antibacterial activity against Staphylococcus aureus ATCC 29213 infected in C57BL6 mouse cornea assessed as mean corneal thickness at 0.3% administered tropically 2 times on day 1, 4 times on day 2 and 2 times on day 3 starting from 6 hrs post infection measured 48 hrs post last dose by AS-OCT method (reference value: 186.2 +/- 17.5 micrometer). A digest of the protocol: as §1

Test [7] has as its system Staphylococcus aureus. Description: Antibacterial activity against Staphylococcus aureus ATCC 29213 infected in C57BL6 mouse cornea assessed as decrease in log bacterial load/tissue at 0.3% administered tropically 2 times on day 1, 4 times on day 2 and 2 times on day 3 starting from 6 hrs post infection measured 48 hrs post last dose. An outline of the steps:
as §1

The subject of test [8] is Staphylococcus aureus. Kind of test: Antibacterial activity against Staphylococcus aureus ATCC 29213 infected in C57BL6 mouse cornea assessed as decrease in corneal infiltrates at 0.3% administered tropically 2 times on day 1, 4 times on day 2 and 2 times on day 3 starting from 6 hrs post infection measured 48 hrs post last dose by slit-lamp photography. A digest of the protocol: as §1

Converted amounts (≈) assume the structure as drawn. The source made the active and inactive calls. The rule behind the calls is not given here.

In general, MIC refers to the lowest concentration that inhibits growth of the organism.

Turning to `CC[C@@H](C)[C@@H](NC(=O)[C@@H](CCC(N)=O)NC(=O)[C@H](CO)NC(=O)[C@@H](NC(=O)[C@@H](Cc1ccccc1)NC)[C@@H](C)CC)C(=O)N[C@H](C(=O)N[C@@H](CO)C(=O)N[C@H]1C(=O)N[C@@H](C)C(=O)N[C@@H](CCCCNC(=N)N)C(=O)N[C@@H]([C@@H](C)CC)C(=O)O[C@H]1C)[C@@H](C)CC`, the MIC in test [1] was determined as 1 µg/mL (≈ 0.795 µM); in test [2], 2 µg/mL (≈ 1.59 µM); in test [3], 1 µg/mL (≈ 0.795 µM).
For `COc1c(N2C[C@@H]3CCCN[C@@H]3C2)c(F)cc2c(=O)c(C(=O)O)cn(C3CC3)c12` [MOXIFLOXACIN], the result in test [4] and in test [8] was Active. Also, the Activity in test [5] was determined as 124.2 um; in test [6], 140.3 um; in test [7], 3.7 log10CFU.
